{"data": "Measured values of several laboratories", "effect on": "cell growth or viability", "note": "Protocols differ between the studies behind these lines."}
{"Compound": "COc1cccc(NC(=O)Nc2ccc(Oc3nc4ccccc4n4cnnc34)cc2)c1", "cell line": "MDA-MB-231", "method": "MTT", "tested at": "50 µM", "time": "24 h", "quantity": "viability", "value": "32.4%"}
{"Compound": "COc1cc(C(=O)c2nc(-c3ccncc3)c[nH]2)cc(OC)c1OC", "cell line": "A-375", "method": "MTS", "time": "72 h", "quantity": "IC50", "value": "> 1000 nM"}
{"Compound": "NCCCC(=O)Nc1ccccc1/N=c1\\cc(-c2ccc3c(c2)OCO3)oc2ccccc12", "cell line": "MDA-MB-231", "method": "CCK-8", "tested at": "1 µM", "quantity": "inhibition", "value": "8.02%"}
{"Compound": "COc1cc(C(=O)c2nc(-c3ccc4cc[nH]c4c3)c[nH]2)cc(OC)c1OC", "cell line": "A-375", "method": "MTS", "time": "72 h", "quantity": "IC50", "value": "19.9 nM"}
{"Compound": "CN(C)c1ccc(Nc2nc(-c3ccncc3)nc3c2CC(N)CC3)cc1 (stereo not drawn)", "cell line": "A-375", "method": "MTT", "quantity": "IC50", "value": "12600 nM"}
{"Compound": "CNC(=O)c1cc(Oc2ccc(NC(=O)Nc3ccc(Cl)c(C(F)(F)F)c3)cc2)ccn1", "cell line": "MDA-MB-231", "method": "MTT", "tested at": "3.125 µM", "time": "24 h", "quantity": "viability", "value": "70.2%"}
{"Compound": "COc1cc(C(=O)c2nc(-c3cccc4[nH]ccc34)c[nH]2)cc2c1OCO2", "cell line": "A-375", "method": "MTS", "time": "72 h", "quantity": "IC50", "value": "5.1 nM"}
{"Compound": "Cc1nc(Nc2ncc(C(=O)Nc3c(C)cccc3Cl)s2)cc(N2CC[C@H](O)C2)n1", "cell line": "SU-DHL-1", "method": "ATP luminescence", "tested at": "10 µM", "time": "72 h", "quantity": "inhibition", "value": "11%"}
{"Compound": "COc1cc(C(=O)c2nc(-c3cccc4[nH]ccc34)c(C)[nH]2)cc(OC)c1OC", "cell line": "A-375", "method": "MTS", "time": "72 h", "quantity": "IC50", "value": "16.1 nM"}
{"Compound": "O=C(Nc1ccccc1/N=c1\\cc(-c2ccc3c(c2)OCCO3)oc2cc(F)ccc12)N1CCOCC1", "cell line": "MDA-MB-231", "method": "CCK-8", "tested at": "1 µM", "quantity": "inhibition", "value": "8.63%"}
{"Compound": "COc1cccc2c1C(=O)c1c(O)c3c(c(O)c1C2=O)C[C@@](O)(C(=O)CO)C[C@@H]3O[C@H]1C[C@H](N)[C@H](O)[C@H](C)O1", "cell line": "HS27", "method": "CCK-8", "time": "72 h", "quantity": "IC50", "value": "109 nM"}
{"Compound": "NCCC(=O)Nc1ccccc1/N=c1\\cc(-c2ccc3nc(N)oc3c2)oc2cc(O)ccc12", "cell line": "MDA-MB-231", "method": "CCK-8", "tested at": "1 µM", "quantity": "inhibition", "value": "22%"}
{"Compound": "C=C1C[C@@]23CC[C@H]4[C@@](C)(CCC[C@@]4(C)C(=O)O)[C@@H]2CC[C@@H]1C3", "cell line": "MRC5", "method": "MTT", "time": "75 h", "quantity": "IC50", "value": "99200 nM"}
{"Compound": "O=C(Nc1ccc(Oc2nc3ccccc3n3cnnc23)cc1)Nc1cccc(Cl)c1", "cell line": "MDA-MB-231", "method": "MTT", "tested at": "50 µM", "time": "24 h", "quantity": "viability", "value": "41.2%"}
{"Compound": "Nc1nc2ccc(-c3c/c(=N\\c4ccccc4NC(=O)CCN4CCOCC4)c4ccccc4o3)cc2o1", "cell line": "MDA-MB-231", "method": "CCK-8", "tested at": "1 µM", "quantity": "inhibition", "value": "-0.02%"}
{"Compound": "COc1cc(C(=O)c2nc(-c3ccnc4[nH]ccc34)c[nH]2)cc(OC)c1OC", "cell line": "A-375", "method": "MTS", "time": "72 h", "quantity": "IC50", "value": "28.5 nM"}
{"Compound": "Nc1ccccc1/N=c1\\cc(-c2ccc3c(c2)OCO3)oc2ccccc12", "cell line": "MDA-MB-231", "method": "CCK-8", "tested at": "1 µM", "quantity": "inhibition", "value": "2.58%"}
{"Compound": "CCCCC(=O)Nc1ccc(-c2ccc3ncn(CCC)c(=O)c3c2)cn1", "cell line": "MRC5", "method": "CCK-8", "time": "72 h", "quantity": "IC50", "value": "480 nM"}
{"Compound": "COc1ccc2/c(=N/c3ccccc3NC(=O)[C@@H](N)C(C)(C)C)cc(-c3ccc4c(c3)OCCO4)oc2c1", "cell line": "MDA-MB-231", "method": "CCK-8", "tested at": "1 µM", "quantity": "inhibition", "value": "6.88%"}
{"Compound": "O=C(Nc1ccc(Cl)cc1)Nc1ccc(Oc2nc3ccccc3n3cnnc23)cc1", "cell line": "MDA-MB-231", "method": "MTT", "tested at": "50 µM", "time": "24 h", "quantity": "viability", "value": "56.4%"}
{"Compound": "COc1cc(C(=O)c2nc(-c3cccc4cc[nH]c34)c[nH]2)cc(OC)c1OC", "cell line": "A-375", "method": "MTS", "time": "72 h", "quantity": "IC50", "value": "20.5 nM"}
{"Compound": "O=C(Nc1ccccc1)Nc1ccc(Oc2nc3ccccc3n3cnnc23)cc1", "cell line": "MDA-MB-231", "method": "MTT", "tested at": "100 µM", "time": "24 h", "quantity": "viability", "value": "41.6%"}
{"Compound": "O=C(NN=Cc1ccc([N+](=O)[O-])s1)C1CC(=O)N(c2ccc(F)cc2F)C1 (stereo not drawn)", "cell line": "A-375", "method": "MTT", "tested at": "100 µM", "time": "72 h", "quantity": "viability", "value": "4.41%"}
{"Compound": "C[C@H](N)C(=O)Nc1ccccc1/N=c1\\cc(-c2ccc3c(c2)OCCO3)oc2c([N+](=O)[O-])cccc12", "cell line": "MDA-MB-231", "method": "CCK-8", "tested at": "1 µM", "quantity": "inhibition", "value": "-3.63%"}
